Bioassay records as filed in PubChem BioAssay.
TAAR1 antagonist: human TAAR1 antagonism. Q96RJ0. CHO RD-HGA16 TAAR1, Fluo-8 calcium fluorescence, antagonist. inhibition, % at 3 µM. 360,000 tested, 1.5% active;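 active = inhibition above a per-plate cutoff, the mean inhibition of test compounds on that plate plus 3 SD, cut at about 49% in these data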;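 also: 0% = DMSO plus EC80 beta-PEA response and 100% = DMSO alone without agonist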
Target sequence (Q96RJ0 whole entry, looked up): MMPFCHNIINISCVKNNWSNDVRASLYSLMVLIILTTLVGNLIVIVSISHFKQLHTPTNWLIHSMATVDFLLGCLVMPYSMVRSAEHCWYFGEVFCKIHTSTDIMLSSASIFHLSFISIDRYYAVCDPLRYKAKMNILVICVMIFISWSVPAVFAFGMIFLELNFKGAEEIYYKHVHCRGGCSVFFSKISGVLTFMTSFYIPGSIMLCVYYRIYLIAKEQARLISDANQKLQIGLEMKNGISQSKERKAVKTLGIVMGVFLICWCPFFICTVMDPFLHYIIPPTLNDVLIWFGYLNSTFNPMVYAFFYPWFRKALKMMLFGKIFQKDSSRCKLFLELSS
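Assay system: RD-HGA16 CHO cells with stable hTAAR1 and Gα16 / Reagent: EC80 β-phenethylamine stimulus / Doses: 3 µM, single point / Timing: dye loading 75 min at 37 °C, then 30 min room temperature / Measured by: Fluo-8 intracellular calcium dye fluorescence, real-time kinetic reads / Controls: vehicle wells and EC80 agonist wells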
OX1R antag-1: antagonists of human orexin 1 receptor (OX1R) | O43613 | OX1R-expressing cells, FRET antagonist read-out | inhibition, % at 6.6 µM | 330,000 tested, 1.8% active | AID 485270; in the data active = inhibition mostly above about 38%, no sharp cut-off; inactive = mostly below about 40%;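 also: 0% = agonist challenge alone and 100% = reference antagonist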
Target sequence (O43613 whole entry, looked up): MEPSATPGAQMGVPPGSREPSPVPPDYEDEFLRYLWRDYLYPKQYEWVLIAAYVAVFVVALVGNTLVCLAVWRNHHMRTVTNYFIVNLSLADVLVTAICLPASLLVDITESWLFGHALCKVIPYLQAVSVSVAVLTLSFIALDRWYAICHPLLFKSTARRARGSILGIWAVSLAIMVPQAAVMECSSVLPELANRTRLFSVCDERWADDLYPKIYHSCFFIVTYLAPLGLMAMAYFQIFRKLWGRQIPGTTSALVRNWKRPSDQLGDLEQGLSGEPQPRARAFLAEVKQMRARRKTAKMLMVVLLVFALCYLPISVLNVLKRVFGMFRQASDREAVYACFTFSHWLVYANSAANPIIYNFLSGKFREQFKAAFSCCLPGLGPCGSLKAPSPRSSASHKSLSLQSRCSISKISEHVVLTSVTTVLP
OX1R antag-2: antagonists of human orexin 1 receptor. AID 434989. CHO/OX1R cells, Fluo-8 calcium fluorescence, orexin A. 330,000 tested, 0.43% active. inhibition, % at 5 µM;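 active = inhibition above its plate's threshold, mean inhibition of all tested compounds on the plate plus 3 SD, cut at about 37% in these data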;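 also: 0% = orexin A challenge wells and 100% = SB-334867-A antagonist wells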
TAAR1 ag: human TAAR1 agonism. Q96RJ0. CHO RD-HGA16 TAAR1, Fluo-8 calcium fluorescence; vehicle wells 0%, saturating PEA agonist 100%. activation, % at 3 µM. 360,000 tested, 0.99% active;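 active = activation above the mean activation of all test compounds in the run plus 3 SD, cut at about 38% in these data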
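test system = CHO RD-HGA16 cells carrying human TAAR1 plus Gα16 | schedule = 17-24 h seeding, 75 min 37 °C dye, 30 min RT | compound dosing = 3 µM single concentration | control set = DMSO and PEA EC100 | replicates = n 1 | signal = Fluo-8 fluorescence, 5 s baseline then 140 s kinetic read | measure = percent activation vs PEA EC100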
CHO parental Ca: counter-screen: ATP calcium response change in parental CHO cells; parental CHO-K1, ATP-induced calcium, Fluo-8 fluorescence; inhibition, % at 5.6 µM; 330,000 tested, 0.63% active;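 active = inhibition above that plate's mean sample inhibition plus 3 SD, cut at about 26% in these data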;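 also: 0% = ATP-challenged DMSO wells and 100% = DMSO wells without ATP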
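Test system: parental CHO cells; detection: calcium-sensitive Fluo-8 fluorescence; evaluation: percent inhibition of calcium signal; also added: ATP as calcium-mobilizing challenge; repeats: one well per compound; control set: ATP-challenged DMSO wells low, unchallenged DMSO wells high; compound: single nominal dose of 5.6 µM per compound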
Numbers without * were called inactive; · = no result given. The list is not random: actives were taken first. Their share in the collection is about 4%.

SMILES | TAAR1 antagonist | OX1R antag-1 | OX1R antag-2 | TAAR1 ag | CHO parental Ca
O=S(=O)(c1cccc(-c2csc(N/N=C/c3ccco3)n2)c1)N1CCOCC1 | 60.4* | 14.4 | -9.1 | 11.8 | -1.1
COc1ccc(N(CC(=O)Nc2ccc3c(c2)OCO3)S(=O)(=O)c2ccccc2)c(OC)c1 | 56.2* | 12.0 | -4.6 | 12.8 | -9.2
CCOc1ccc(S(=O)(=O)N2CCCCC2)cc1NC(=O)CN1C(=O)NC(CC)(c2ccccc2)C1=O (stereo not given) | 17.1 | 24.1 | -17.4 | 2.4 | -12.9
COc1ccc(-c2noc(CCC(=O)NC3CCCCCC3)n2)cc1OC | -11.3 | · | · | 0.8 | ·
COc1ccc(CC(=O)NNC(=O)c2ccco2)cc1OC | -15.2 | 4.6 | -2.5 | 5.1 | 1.5
Cc1ccc(SC2=C(C(=O)O)CCCC2)cc1 | 1.6 | 2.0 | 2.5 | 5.1 | -7.6
CCOCCc1nnc(NC(=O)Cc2ccc(Br)cc2)s1 | -12.2 | 7.1 | -7.2 | 45.9* | -1.1
COc1cc(C(=O)Nc2cccc3cccnc23)cc(OC)c1OC | 10.6 | 25.9 | -37.8 | 6.0 | -27.2
CC1(c2nnc(Cc3ccccc3)o2)CC(c2ccc([N+](=O)[O-])cc2)=NO1 (stereo not given) | 6.8 | 28.2 | -18.0 | 5.2 | -0.1
CN(C)c1ccc(NC(=O)c2ccc3nsnc3c2)cc1 | 5.3 | 32.4 | 16.5 | 0.1 | -4.9
COc1ccc(C(O)c2nc(-c3ccc(N(C)C)cc3)cs2)cc1 (stereo not given) | 40.2 | · | · | 49.1* | ·
Cc1ccc(NC(=O)c2ccc(NCCN)c([N+](=O)[O-])c2)cc1Cl | 3.1 | 9.6 | -11.2 | 2.7 | -3.0
COc1ccc(OC)c(S(=O)(=O)CC(=O)c2cc3ccc(OC)cc3oc2=O)c1 | · | 14.7 | -28.6 | · | -11.7
S=C(NCc1ccc2c(c1)OCO2)Nc1ccc2nsnc2c1 | 32.0 | 39.8 | 53.1* | 11.8 | 32.1
Cc1ccc(-c2[nH]c3ccccc3c2SCCNC(=O)c2ccc(S(=O)(=O)N3CCOCC3)cc2)cc1 | 1.7 | 9.6 | -20.2 | 1.2 | 0.8
O=C(CCNS(=O)(=O)c1ccccc1F)OCc1ccccc1Cl | 0.9 | 2.3 | -14.7 | 2.9 | -5.5
Cn1c(CC(=O)Nc2ccc(Cl)c(Cl)c2)nnc1SCC(=O)NCc1ccccc1 | 8.0 | 5.8 | -21.7 | 37.7* | 16.3
O=C(NCC1CC1(Cl)Cl)Nc1ccc(Cl)c(Cl)c1 (stereo not given) | 26.3 | 39.2 | 1.6 | 2.2 | 33.2*
O=C(NCc1ccc(Cl)cc1)c1cccnc1 | -6.1 | 19.6 | -11.9 | 14.4 | -5.7
CC(Oc1ccc(Cl)cc1Cl)C(=O)NNC(=O)c1ccncc1 (stereo not given) | 3.5 | 5.9 | -7.8 | 0.1 | -25.6
O=C1C(Cl)=C(Nc2ccc(O)cc2)C(=O)c2ccccc21 | 55.6* | 156.2* | 43.9* | -3.4 | 44.9*
COc1cccc(OC)c1C(=O)NC(=S)Nc1cc(-c2nc3ccccc3[nH]2)ccc1Cl | 50.2* | 74.3* | 20.1 | 11.2 | -16.7
CCOC(=O)c1c(C)[nH]c(C)c1C(=O)COC(=O)c1cccnc1OCC | 32.8 | 14.1 | 6.3 | 6.7 | -14.2
O=S(=O)(c1ccc(NC(=S)NN=C(Cc2ccccc2)Cc2ccccc2)cc1)N1CCOCC1 | 13.7 | 8.5 | -29.9 | -1.6 | -26.9
O=C(CCCSc1ccccc1)Nc1ccc(Cl)c(S(=O)(=O)N2CCOCC2)c1 | 33.3 | 32.0* | 35.2 | 13.4 | 9.8
SMILES | TAAR1 antagonist | OX1R antag-1 | OX1R antag-2 | TAAR1 ag | CHO parental Ca
O=C(O)c1ccc(C(=O)c2ccc3c(c2)C(=O)N(CC2CCCO2)C3=O)cc1 (stereo not given) | -14.1 | 55.5* | -2.1 | 3.7 | 1.2
O=C(Cc1ccc([N+](=O)[O-])cc1)NNC(=O)c1ccc2c(c1)OCO2 | -28.5 | · | · | 1.6 | ·
COc1ccc(CCC(=O)Nc2ccc3c(c2)OCCO3)cc1 | -1.9 | 14.3 | 18.2 | 6.1 | 34.6*
Cc1ccccc1OCCn1ccnc1 | 2.5 | 2.7 | -1.3 | 1.4 | -1.3
Cc1cc(C)c(NC(=O)c2ccccc2CCc2ccccc2)c(C)c1 | 46.5 | 41.2* | 30.8 | 2.8 | 6.8
CC1(C)CC(=O)C=C(Nc2ccc([N+](=O)[O-])cc2)C1 | 9.2 | 28.5* | -15.6 | 0.3 | -8.0
Cn1nc(-c2ccc(Cl)cc2)nc2c(=O)n(C)c(=O)nc1-2 | · | 91.0* | -15.6 | · | -24.4
O=C(NNC(=S)NC(=O)c1ccco1)c1ccc(F)cc1 | -16.8 | 0.1 | 42.4 | 8.7 | 27.1
CCC(CC)c1nnc(NC(=O)c2c(C)nn(Cc3ccccc3Cl)c2C)s1 | 15.3 | -9.4 | -8.9 | 41.5* | -11.7
CCCCC(=O)Nc1ncc(S(=O)(=O)c2ccc([N+](=O)[O-])cc2)s1 | 0.3 | 11.4 | 4.7 | 54.8* | 0.1
Cc1ccc(NC(=S)NCCSc2ccc(Cl)cc2)cc1 | 19.7 | 5.1 | -14.3 | -0.6 | 6.7
CCOC(=O)CSc1nnc(CNc2ccc(Cl)cc2)n1-c1ccccc1 | 51.8* | 3.2 | 14.2 | 15.7 | 10.9
O=C(CSc1ccccc1)Nc1ccc(N2CCOCC2)c(F)c1 | 10.9 | 4.7 | 10.7 | 2.7 | 2.9
Cc1ccccc1/C(N)=N/O | -18.1 | 3.6 | -0.8 | 1.3 | 5.4
CCC(C(=O)NCCN1CCOCC1)n1nc(C)n2c(cc3sccc32)c1=O (stereo not given) | -25.1 | 0.5 | -44.3 | 0.3 | -21.0
CCCC(C(=O)NC1CCCC1)N(C(=O)Cn1nnc(-c2ccc(C)o2)n1)c1ccccc1OC (stereo not given) | · | 24.0 | -38.0 | · | -10.1
COc1cc(NC(=O)CSCC(=O)Nc2cc(OC)cc(OC)c2)cc(OC)c1 | · | 63.1* | 1.1 | · | -6.8
N#Cc1ccc(Nc2nc(-c3ccc(O)cc3O)cs2)cc1C(F)(F)F | · | 53.0* | 31.8 | · | 2.5
O=[N+]([O-])c1ccc(N2N=C(c3ccco3)CC2c2ccccc2)cc1 (stereo not given) | 41.7 | -0.5 | 25.9 | 8.6 | 6.3
COc1ccc(CNCCc2ccc(Cl)cc2)cc1OCc1ccccc1 | · | 7.8 | 2.1 | · | 41.8*
CN(C)c1ccc(C(=O)Nc2nc3c(s2)CCCC3)cc1 | -3.9 | 52.0* | -10.6 | 0.2 | -0.7
O=C(COc1ccc(-c2ccccc2)cc1)Nc1cccnc1 | 32.8 | 23.2 | 57.5* | 15.7 | 27.4*
OC(CNCCc1ccccc1)COc1ccc(OCC(O)CNCCc2ccccc2)cc1 (stereo not given) | 0.2 | 6.0 | -28.9 | 13.3 | -12.0
CC(C)[C@H](NC(=O)c1ccccc1)C(=O)N1CCC[C@H]1C(=O)NCc1ccccc1 | -25.1 | · | · | -0.5 | ·
